Consider 23 molecules from ChEMBL document CHEMBL3808301, “Bioactive Iridoid Glycosides from the Whole Plants of Rehmannia chingii” (J Nat Prod, 2016).

Data set [1] concerns A549. Kind of data set: Cytotoxicity against human A549 cells by MTT assay. It is filed as functional, cell-based.
Data set [2] is described as follows: Cytotoxicity against human BGC823 cells by MTT assay. Particulars: BGC-823. Format: functional, cell-based.
Data set [3] concerns A2780. Kind of data set: Cytotoxicity against human A2780 cells by MTT assay. Format: functional, cell-based.
Data set [4] can be described thus: Cytotoxicity against human Bel7402 cells by MTT assay. It is filed as functional, cell-based. Particulars: Bel-7402.
For data set [5], the system named is HT-29. Kind of data set: Cytotoxicity against human HT-29 cells by MTT assay. Format: functional, cell-based.
Data set [6] deals with HepG2. Kind of data set: Hepatoprotective activity against APAP-induced toxicity in human HepG2 cells assessed as cell survival rate at 10 uM incubated for 48 hrs by MTT assay. Format: functional. The following applies: HepG2, 48 h, read-out: Survival. The procedure, abridged:
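HepG2 cells grown in DMEM with 10% fetal calf serum and penicillin/streptomycin at 37 °C, 5% CO2, then seeded and incubated overnight. Test sample (10 μM) added together with APAP (final 8 mM) for 48 h. MTT at 0.5 mg/mL for 4 h, formazan dissolved in DMSO, absorbance read at 570 nm. Survival given as % of normal cells; bicyclol (10 μM) positive control; n = 3.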

The nature of data set [7]: Cytotoxicity against mouse BV2 cells assessed as cell viability by MTT assay. Format: cell-based, BV-2. The following applies: read-out: Activity. The procedure, abridged: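 Murine microglial BV2 cells under the LPS-activation conditions of the NO assay. Viability read by MTT and expressed as a percentage of the LPS-only treatment group. Means ± SD from three independent experiments.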

For data set [8], the system named is BV-2. In words: Inhibition of LPS-induced NO production in mouse BV2 cells assessed as reduction in nitrite level pretreated for 24 hrs before LPS treatment for additional 24 hrs by Griess reaction method. It is filed as functional, cell-based. Summed up:
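BV2 microglia plated and preincubated 24 h, then exposed to LPS 0.3 μg/mL for a further 24 h. Nitrite in the culture supernatant measured by Griess reaction at OD 550 nm against a NaNO2 standard. Curcumin served as positive control. IC50 given as mean ± SD of three independent experiments.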

A value given as a limit tells only on which side of the number the result lay.

With `COc1cc(/C=C/C(=O)O[C@H]2[C@@H]3C=CO[C@@H](O[C@@H]4O[C@H](CO)[C@@H](O)[C@H](O)[C@H]4O)[C@@H]3[C@@]3(CO)O[C@@H]23)ccc1O`, the half-inhibitory concentration (IC50) in data set [1], in data set [2], in data set [3], in data set [4] and in data set [5] was above 10 µM in each case.

As to `CC(/C=C/[C@@]1(O)C(C)(C)CCC[C@@]1(C)O[C@@H]1O[C@H](C)[C@@H](O)[C@H](O)[C@H]1O)=C\C(=O)O[C@@H]1C[C@](C)(O)[C@H]2[C@H](O[C@@H]3O[C@H](CO)[C@@H](O)[C@H](O)[C@H]3O)OC=C[C@H]21`, the IC50 in data set [1], in data set [2], in data set [3], in data set [4] and in data set [5] was above 10 µM in each case.

As for `C[C@H]1[C@H]2[C@H](O[C@@H]3O[C@H](COC(=O)/C=C/c4ccccc4)[C@@H](O)[C@H](O)[C@H]3O)OC=C(C(=O)O)[C@H]2C[C@@H]1O`, the IC50 in data set [1], in data set [2], in data set [3], in data set [4] and in data set [5] was above 10 µM each time. For the same molecule, the viability at 10 µM in data set [6] was determined as 65.9%.

In the case of `C[C@@]1(O)[C@@H]2C(=C[C@H]1O[C@@H]1O[C@H](C(=O)O)[C@@H](O)[C@H](O)[C@H]1O)C=CO[C@H]2O[C@@H]1O[C@H](CO)[C@@H](O)[C@H](O)[C@H]1O`, the IC50 in data set [1], in data set [2], in data set [3], in data set [4] and in data set [5] was above 10 µM throughout.

For `OC[C@H]1O[C@@H](O[C@@H]2OC=C[C@H]3[C@H](O[C@@H]4O[C@H](CO)[C@@H](O)[C@H](O)[C@H]4O)[C@@H]4O[C@]4(CO)[C@@H]23)[C@H](O)[C@@H](O)[C@@H]1O`, the IC50 in data set [1], in data set [2], in data set [3], in data set [4] and in data set [5] was above 10 µM each time.

On to `C[C@]1(O)C[C@@H](O)[C@@H]2C=CO[C@@H](O[C@@H]3O[C@H](CO)[C@@H](O)[C@H](O[C@@H]4C[C@@H]5[C@H]([C@H](O[C@@H]6O[C@H](CO)[C@@H](O)[C@H](O)[C@H]6O)O4)[C@@](C)(O)C[C@H]5O)[C@H]3O)[C@@H]21`, for which the IC50 in data set [1], in data set [2], in data set [3], in data set [4] and in data set [5] was above 10 µM in each case.

Consider `C[C@]1(O)CCC2=CCO[C@@H](O[C@@H]3O[C@H](CO)[C@@H](O)[C@H](O)[C@H]3O)[C@@H]21`, for which the IC50 in data set [1], in data set [2], in data set [3], in data set [4] and in data set [5] was above 10 µM each time.

Turning to `C[C@]1(O)[C@H](O)C=C2C=CO[C@@H](O[C@@H]3O[C@H](CO)[C@@H](O)[C@H](O)[C@H]3O)[C@@H]21`, the IC50 in data set [1], in data set [2], in data set [3], in data set [4] and in data set [5] was above 10 µM each time.

For `OC[C@H]1O[C@H](OC[C@H]2O[C@@H](O[C@@H]3OC=C[C@H]4[C@H](O)[C@@H]5O[C@]5(CO)[C@@H]34)[C@H](O)[C@@H](O)[C@@H]2O)[C@H](O)[C@@H](O)[C@H]1O`, the IC50 in data set [1], in data set [2], in data set [3], in data set [4] and in data set [5] was above 10 µM in each case.

Turning to `OCC1=C[C@@H](O)[C@]2(O[C@@H]3O[C@H](CO)[C@@H](O)[C@H](O)[C@H]3O)C=CO[C@@H](O[C@@H]3O[C@H](CO)[C@@H](O)[C@H](O)[C@H]3O)[C@H]12`, the IC50 in data set [1], in data set [2], in data set [3], in data set [4] and in data set [5] was above 10 µM each time.

Consider `C[C@]1(O)C=CC2=CCO[C@@H](O[C@@H]3O[C@H](CO)[C@@H](O)[C@H](O)[C@H]3O)[C@@H]21`, for which the IC50 in data set [1], in data set [2], in data set [3], in data set [4] and in data set [5] was above 10 µM throughout.

Turning to `C[C@]1(O)C[C@@H](O)[C@@H]2C=CO[C@@H](O[C@@H]3O[C@H](CO)[C@@H](O)[C@H](O)[C@H]3O)[C@@H]21`, the IC50 in data set [1], in data set [2], in data set [3], in data set [4] and in data set [5] was above 10 µM throughout. The viability at 10 µM in data set [6] is 69.9%.

Take `C[C@]1(O)C[C@@H](O[C@@H]2O[C@H](CO)[C@@H](O)[C@H](O)[C@H]2O)[C@@H]2C=CO[C@@H](O[C@@H]3O[C@H](CO)[C@@H](O)[C@H](O)[C@H]3O)[C@@H]21`: the IC50 in data set [1], in data set [2], in data set [3], in data set [4] and in data set [5] was above 10 µM each time.

As to `OCC1=C[C@@H](O)[C@]2(O[C@@H]3O[C@H](CO)[C@@H](O)[C@H](O)[C@H]3O[C@H]3O[C@@H](CO)[C@H](O)[C@@H](O)[C@@H]3O)C=CO[C@@H](O[C@@H]3O[C@H](CO)[C@@H](O)[C@H](O)[C@H]3O)[C@H]12`, the IC50 in data set [1], in data set [2], in data set [3], in data set [4] and in data set [5] was above 10 µM each time.

Regarding `OCC1=C[C@@H](O)[C@]2(O[C@@H]3O[C@H](CO)[C@@H](O)[C@H](O)[C@H]3O[C@H]3O[C@@H](CO)[C@H](O)[C@@H](O)[C@@H]3O[C@@H]3O[C@H](CO)[C@@H](O)[C@H](O)[C@H]3O)C=CO[C@@H](O[C@@H]3O[C@H](CO)[C@@H](O)[C@H](O)[C@H]3O)[C@H]12`, the IC50 in data set [1], in data set [2], in data set [3], in data set [4] and in data set [5] was above 10 µM throughout. For the same molecule, the viability at 10 µM in data set [6] is 64%.

With `C[C@]1(O)C[C@@H](O)[C@@H]2C[C@H](O[C@H]3C[C@@](C)(O)[C@@H]4[C@@H](O[C@H]5O[C@@H](CO)[C@H](O)[C@@H](O)[C@@H]5O)OC=C[C@@H]43)O[C@@H](O[C@H]3O[C@@H](CO)[C@H](O)[C@@H](O)[C@@H]3O)[C@@H]21`, the IC50 in data set [1], in data set [2], in data set [3], in data set [4] and in data set [5] was above 10 µM throughout.

Take `C[C@]1(O)C[C@@H](O)[C@@H]2C[C@@H](O[C@H]3C[C@@](C)(O)[C@@H]4[C@@H](O[C@H]5O[C@@H](CO)[C@H](O)[C@@H](O)[C@@H]5O)OC=C[C@@H]43)O[C@@H](O[C@H]3O[C@@H](CO)[C@H](O)[C@@H](O)[C@@H]3O)[C@@H]21`: the IC50 in data set [1], in data set [2], in data set [3], in data set [4] and in data set [5] was above 10 µM throughout.

For the molecule `C[C@]1(O)C[C@@H](O)[C@]2(O)C=CO[C@@H](O[C@@H]3O[C@H](CO)[C@@H](O)[C@H](O)[C@H]3O)[C@@H]21`, the IC50 in data set [1], in data set [2], in data set [3], in data set [4] and in data set [5] was above 10 µM throughout.

On to `OCC1=C[C@@H](O)[C@@H]2C=CO[C@@H](O[C@@H]3O[C@H](CO)[C@@H](O)[C@H](O)[C@H]3O)[C@H]12` [AUCUBIN], for which the IC50 in data set [1], in data set [2], in data set [3], in data set [4] and in data set [5] was above 10 µM each time.

For `COC(=O)c1cc(OC)c2c(c1-c1c(CO)cc(OC)c3c1OCO3)OCO2` [BICYCLOL], the viability at 10 µM in data set [6] amounted to 66.5%.

As for `O=C(O[C@H]1[C@@H]2C=CO[C@@H](O[C@@H]3O[C@H](CO)[C@@H](O)[C@H](O)[C@H]3O)[C@@H]2[C@@]2(CO)O[C@@H]12)c1ccc(O)cc1` [CATALPOSIDE], the IC50 in data set [1], in data set [2], in data set [3], in data set [4] and in data set [5] was above 10 µM in each case.

Turning to `COc1cc(/C=C/C(=O)CC(=O)/C=C/c2ccc(O)c(OC)c2)ccc1O` [CURCUMIN], the viability in data set [7] turned out to be 93.4%. Further, the IC50 in data set [8] is 0.52 µM.

In the case of `CC(/C=C/[C@@]1(O)C(C)(C)CCC[C@@]1(C)O)=C\C(=O)O[C@@H]1C[C@](C)(O)[C@H]2[C@H](O[C@@H]3O[C@H](CO)[C@@H](O)[C@H](O)[C@H]3O)OC=C[C@H]21` [REHMAGLUTOSIDE F], the IC50 in data set [1], in data set [2], in data set [3], in data set [4] and in data set [5] was above 10 µM in each case. In addition, in data set [6], the viability at 10 µM came out at 63.4%.
